Test results as given in ChEMBL document CHEMBL3085625, “Synthesis, biological evaluation and molecular modeling studies of some novel thiazolidinediones with triazole ring” (Eur J Med Chem, 2013).
In brackets after ≈: the same amount, converted by molar mass.

Assays:
[1] = system: MCF7; test: Cytotoxicity against human MCF7 cells after 24 hrs by MTT assay; format: functional, cell-based; conditions: MCF7, 24 h
How it was run: (§1)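 MTT read-out: viable-cell mitochondrial dehydrogenase reduces tetrazolium to formazan, which is dissolved in DMSO and read at 570 nm. IC50 reported in μg/ml. Doxorubicin serves as positive control.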

[2] = Inhibition of alpha-glucosidase (unknown origin) using p-nitrophenyl-alpha-D-glucopyranoside as substrate assessed as p-nitrophenol formation incubated for 5 mins prior to substrate addition measured after 5 mins by spectrophotometry
How it was run: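 Test samples (5 mg/mL DMSO stock) in 100 mM phosphate buffer pH 6.8 preincubated 5 min with yeast α-glucosidase (0.76 U/mL) or crude rat intestinal enzyme (supernatant of sonicated acetone powder in saline, centrifuged). Then 5 mM p-nitrophenyl-α-D-glucopyranoside added; p-nitrophenol read at 405 nm after 5 min. Sample blanks without substrate; DMSO controls. Inhibition = (1−B/A)×100. Triplicate; IC50 by regression of mean inhibition.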

[3] = Cytotoxicity against human IMR32 cells after 24 hrs by MTT assay; format: functional, cell-based; conditions: IMR-32, 24 h; how it was run: as §1
[4] = system: HepG2; test: Cytotoxicity against human HepG2 cells after 24 hrs by MTT assay; format: functional, cell-based; conditions: HepG2, 24 h; how it was run: as §1

CC(C)c1ccc(-n2cc(CN3C(=O)S/C(=C\c4ccc5c(c4)OCO5)C3=O)nn2)cc1
IC50 [1]: 78 µg/mL (≈ 174 µM) | IC50 [2]: 0.3 µg/mL (≈ 0.669 µM) | IC50 [3]: 97.5 µg/mL (≈ 217 µM) | IC50 [4]: 66 µg/mL (≈ 147 µM)

O=C1S/C(=C\c2ccc3c(c2)OCO3)C(=O)N1Cc1cn(CCc2ccccc2)nn1
IC50 [1]: 30 µg/mL (≈ 69 µM) | IC50 [2]: 0.3 µg/mL (≈ 0.69 µM) | IC50 [3]: 52.6 µg/mL (≈ 121 µM) | IC50 [4]: 31 µg/mL (≈ 71.4 µM)

O=C1S/C(=C\c2ccc3c(c2)OCO3)C(=O)N1Cc1cn(-c2ccc(F)cc2)nn1
IC50 [1]: 96.2 µg/mL (≈ 227 µM) | IC50 [2]: > 100 µg/mL | IC50 [3]: > 100 µg/mL | IC50 [4]: > 100 µg/mL

O=C1S/C(=C\c2ccc3c(c2)OCO3)C(=O)N1Cc1cn(-c2ccc(Cl)c(F)c2)nn1
IC50 [1]: > 100 µg/mL | IC50 [2]: > 100 µg/mL | IC50 [3]: > 100 µg/mL | IC50 [4]: > 100 µg/mL

COc1ccc(C)cc1-n1cc(CN2C(=O)S/C(=C\c3ccc4c(c3)OCO4)C2=O)nn1
IC50 [1]: 34 µg/mL (≈ 75.5 µM) | IC50 [2]: > 100 µg/mL | IC50 [3]: 52.6 µg/mL (≈ 117 µM) | IC50 [4]: 45 µg/mL (≈ 99.9 µM)

O=C1S/C(=C\c2ccc3c(c2)OCO3)C(=O)N1Cc1cn(-c2ccc(Cl)cc2)nn1
IC50 [1]: > 100 µg/mL | IC50 [2]: 33.6 µg/mL (≈ 76.2 µM) | IC50 [3]: > 100 µg/mL | IC50 [4]: > 100 µg/mL

O=C1S/C(=C\c2ccc3c(c2)OCO3)C(=O)N1Cc1cn(-c2ccccc2Cl)nn1
IC50 [1]: 87 µg/mL (≈ 197 µM) | IC50 [2]: 40 µg/mL (≈ 90.7 µM) | IC50 [3]: > 100 µg/mL | IC50 [4]: > 100 µg/mL

C[C@H]1O[C@H](O[C@H]2[C@H](O)[C@@H](O)[C@@H](O[C@H]3[C@H](O)[C@@H](O)C(O)O[C@@H]3CO)O[C@@H]2CO)[C@H](O)[C@@H](O)[C@@H]1N[C@H]1C=C(CO)[C@@H](O)[C@H](O)[C@H]1O (some centres not stated) [ACARBOSE]
IC50 [2]: 12.5 µg/mL (≈ 19.4 µM)

O=C1S/C(=C\c2ccc3c(c2)OCO3)C(=O)N1Cc1cn(-c2ccc(F)c(F)c2)nn1
IC50 [1]: > 100 µg/mL | IC50 [2]: > 100 µg/mL | IC50 [3]: > 100 µg/mL | IC50 [4]: > 100 µg/mL

O=C1S/C(=C\c2ccc3c(c2)OCO3)C(=O)N1Cc1cn(-c2ccccc2[N+](=O)[O-])nn1
IC50 [1]: > 100 µg/mL | IC50 [2]: 0.1 µg/mL (≈ 0.222 µM) | IC50 [3]: > 100 µg/mL | IC50 [4]: > 100 µg/mL

Cc1ccc(-n2cc(CN3C(=O)S/C(=C\c4ccc5c(c4)OCO5)C3=O)nn2)cc1
IC50 [1]: > 100 µg/mL | IC50 [2]: 75.5 µg/mL (≈ 180 µM) | IC50 [3]: > 100 µg/mL | IC50 [4]: > 100 µg/mL

COc1cccc2c1C(=O)c1c(O)c3c(c(O)c1C2=O)C[C@@](O)(C(=O)CO)C[C@@H]3O[C@H]1C[C@H](N)[C@H](O)[C@H](C)O1 [DOXORUBICIN]
IC50 [3]: 0.8 µg/mL (≈ 1.47 µM) | IC50 [4]: 0.6 µg/mL (≈ 1.1 µM)

CCCCCCn1cc(CN2C(=O)S/C(=C\c3ccc4c(c3)OCO4)C2=O)nn1
IC50 [1]: 43 µg/mL (≈ 104 µM) | IC50 [2]: > 100 µg/mL | IC50 [3]: 77.6 µg/mL (≈ 187 µM) | IC50 [4]: 67 µg/mL (≈ 162 µM)
